One series relates to MRPs. Put plainly: Glucuronide excretion in HeLa1A1 cells with MK571. Type of series: cell-based. The conditions noted are these: CA 10 μM, MK571 5 or 20 μM. The essentials: (§1)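 HeLa cells overexpressing UGT1A1 grown in DMEM/10% FBS, seeded 2 × 10^5 cells/well and used near 90% confluence after HBSS washes. Exposed at 37 °C to test compound 10 μM in HBSS with inhibitor 5 or 20 μM or vehicle. Medium sampled at 0.5, 1, 1.5 and 2 h; cells lysed at 2 h in 50% methanol. Excretion rate, CLapp (ER/intracellular concentration) and fmet calculated; triplicate.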

The target in a further series is T1, BCRP (Homo sapiens, UniProt Q9UNQ0).
T1 sequence (Q9UNQ0 1-655): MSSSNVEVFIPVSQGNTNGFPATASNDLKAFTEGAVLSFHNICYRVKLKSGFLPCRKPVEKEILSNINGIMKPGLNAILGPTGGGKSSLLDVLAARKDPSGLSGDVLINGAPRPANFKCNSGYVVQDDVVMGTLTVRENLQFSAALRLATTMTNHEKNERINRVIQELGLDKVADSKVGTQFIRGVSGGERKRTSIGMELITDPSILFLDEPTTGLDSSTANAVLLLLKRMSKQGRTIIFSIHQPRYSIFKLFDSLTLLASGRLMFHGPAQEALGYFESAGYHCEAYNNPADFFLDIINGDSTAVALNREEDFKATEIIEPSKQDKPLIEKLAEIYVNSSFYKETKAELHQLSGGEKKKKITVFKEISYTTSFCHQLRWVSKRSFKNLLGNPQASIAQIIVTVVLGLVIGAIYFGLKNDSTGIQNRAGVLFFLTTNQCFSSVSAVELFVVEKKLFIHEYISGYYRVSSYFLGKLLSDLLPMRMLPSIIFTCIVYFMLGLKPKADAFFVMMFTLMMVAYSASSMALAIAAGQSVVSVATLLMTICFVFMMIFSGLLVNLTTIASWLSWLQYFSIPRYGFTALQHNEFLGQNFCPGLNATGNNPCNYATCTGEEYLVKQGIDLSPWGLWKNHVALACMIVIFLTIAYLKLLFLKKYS
Briefly: Glucuronide excretion in HeLa1A1 cells with DIPY. Type of series: cell-based. The conditions noted are these: CA 10 μM, DIPY 5 or 20 μM. The essentials:
as §1

The values that follow come from article PMC7396962 (Xenobiotica; the fate of foreign compounds in biological …, 2020).

Structures are written as SMILES.

In the case of `CN(C)C(=O)CCSC(SCCC(=O)O)c1cccc(/C=C/c2ccc3ccc(Cl)cc3n2)c1` (centres unmarked) [MK571], in the series on MRPs, the fmet value result is “significant reduction” and the “intracellular accumulation of glucuronide” value is “elevated”.
Turning to `OCCN(CCO)c1nc(N2CCCCC2)c2nc(N(CCO)CCO)nc(N3CCCCC3)c2n1` [DIPY, dipyridamole], on BCRP, the CA-O-glucuronide excretion entry is given as “moderate decrease”, the fmet values result was “significant decrease” and the “intracellular amounts of glucuronide levels” value was “statistical increase”.
